Compound activity as filed in PubChem.
This is a sample that favours compounds with a hit; in the whole collection about 2.9% have one here.
IMP-1 inhibitor: blocks Pseudomonas aeruginosa IMP-1 metallo-beta-lactamase; purified IMP-1, nitrocefin hydrolysis, epi-absorbance fluorescence; inhibition, % at 5.6 µM; hit rate 0.45% among 290,000; AID 1556;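 active = inhibition above the mean plus 3 SD of all compounds in the same screening run, cut at about 4.5% in these data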;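 also: 0% = IMP-1 with DMSO and 100% = DMSO wells lacking enzyme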
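Test system: recombinant IMP-1 enzyme, purified / Medium: HEPES buffer pH 7.1 with ZnSO4 and Brij 35 / Doses: single dose, 5.6 µM / Times: 25 °C, 15 min preincubation, 25 min reaction / Detection: Epi-absorbance via hydrolysed-nitrocefin quenching of white-plate fluorescence, 480/530 nm, EDTA stop / Evaluation: percent inhibition from optical density relative to buffer-blank wells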
VIM-2 inhibitor: inhibitors of Pseudomonas aeruginosa VIM-2 metallo-beta-lactamase | purified VIM-2, nitrocefin hydrolysis, epi-absorbance fluorescence | hit rate 0.89% among 290,000 | inhibition, % at 5.6 µM | AID 1527;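 active = inhibition above the mean of all tested compounds plus 3 SD, cutoff set per screening run, cut at about 7.5% in these data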;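 also: red hydrolysis product quenches plate fluorescence so inhibitors raise well fluorescence; 0% = enzyme with DMSO and 100% = DMSO without enzyme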
DNA FID counter: counter-screen for HCV NS3 helicase inhibitors: DNA intercalator displacement; DNA fluorescent intercalator displacement, fluorescence; inhibition, % at 7.9 µM; hit rate 0.17% among 290,000; in the data active = inhibition above about 37%;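 also: 0% = vehicle and 100% = reference compound; higher means more ethidium bromide displaced from hairpin DNA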
SUMO HTRF inh: SUMOylation inhibition | AID 2006 | inhibition, % at 35 µM | hit rate 0.36% among 290,000 | HTRF SUMOylation assay, SAE1/SAE2 + UBC9, in vitro; in the data active = inhibition above about 50%, passing the limit was not always enough
Target sequence (P63279 whole entry, looked up): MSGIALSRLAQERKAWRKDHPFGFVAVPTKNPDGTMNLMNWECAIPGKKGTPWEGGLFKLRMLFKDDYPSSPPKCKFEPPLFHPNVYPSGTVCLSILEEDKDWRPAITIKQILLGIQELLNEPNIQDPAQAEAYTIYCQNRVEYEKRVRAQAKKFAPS
NALP1 yeast inh: inhibitors of NALP1 inflammasome in yeast; inhibition, % at 10 µM; S. cerevisiae NALP1/ASC/caspase-1 growth, X-gal OD620, 72 h; hit rate 0.61% among 280,000; in the data active = inhibition mostly above about 24%, no sharp cut-off; inactive = mostly below about 32%
Mot1-301 SUMO: SUMOylation pathway inhibition by Mot1-301 growth rescue; S. cerevisiae Mot1-301 growth rescue, ATP luminescence, 38.5C; percent above DMSO median, 100 means doubled; hit rate 1% among 320,000; growth rescue, % at 18.8 µM;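 active = every valid replicate shows activation above 250% relative to neutral control wells; inactive = the rest, any valid replicate at or below 250%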;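 also: OY570 slx delta 5 strain wells were the positive control but not used for scaling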
Numbers without * were called inactive.

Results for Cc1ccc(/C=C2/SC(=S)N(C3CCCCC3)C2=O)o1 ?
IMP-1 inhibitor: 0; VIM-2 inhibitor: -4; DNA FID counter: -22; SUMO HTRF inh: 7; NALP1 yeast inh: -2; Mot1-301 SUMO: -2

How did CCc1ccc(N=CC2=C(O)CC(c3ccco3)CC2=O)cc1 (stereo not drawn) do in these assays?
IMP-1 inhibitor: -4; VIM-2 inhibitor: -1; DNA FID counter: -18; SUMO HTRF inh: -14; NALP1 yeast inh: 38*; Mot1-301 SUMO: -17

Results for CCCc1cc(=O)oc2cc(C)c(CN3CCCC3)c(O)c12 ?
IMP-1 inhibitor: 7.7*; VIM-2 inhibitor: 4; DNA FID counter: -18; SUMO HTRF inh: 31; NALP1 yeast inh: 6; Mot1-301 SUMO: -1

Results for COc1ccccc1C(=O)Nc1ccc(S(=O)(=O)N2CCN(C)CC2)cc1 ?
Mot1-301 SUMO: 312

Results for O=C(NCc1ccccc1)NC(=O)c1ccncc1 ?
IMP-1 inhibitor: -2; VIM-2 inhibitor: 0; DNA FID counter: -2; SUMO HTRF inh: -2; NALP1 yeast inh: 5; Mot1-301 SUMO: 16

What do the screens show for `O=C(NCCS(=O)(=O)N1CCN(c2ccccc2)CC1)c1cccc(F)c1`?
Mot1-301 SUMO: -7

Results for O=C(CSc1nc2ccccc2c(=O)n1NC(=O)Cc1ccccc1)NCCc1ccccc1 ?
IMP-1 inhibitor: -2; VIM-2 inhibitor: -3; DNA FID counter: -17; SUMO HTRF inh: -26; NALP1 yeast inh: 3; Mot1-301 SUMO: 10

What do the screens show for `N#C/C(=C\c1ccc([N+](=O)[O-])o1)c1nc2ccccc2[nH]1`?
IMP-1 inhibitor: -1; VIM-2 inhibitor: 1; DNA FID counter: 6; SUMO HTRF inh: 18; NALP1 yeast inh: 101*; Mot1-301 SUMO: 357*

How did O=C(O)C1C2C=CC(C2)C1C(=O)NCc1ccc(Cl)c(Cl)c1 (stereo not drawn) do in these assays?
IMP-1 inhibitor: -2; VIM-2 inhibitor: -3; DNA FID counter: -10; SUMO HTRF inh: 5; NALP1 yeast inh: 47*; Mot1-301 SUMO: -11

How did COc1ccc(S(=O)(=O)N2CCCC(C(=O)NCc3ccncc3)C2)cc1Cl (stereo not drawn) do in these assays?
IMP-1 inhibitor: 0; VIM-2 inhibitor: -2; DNA FID counter: -8; SUMO HTRF inh: 14; NALP1 yeast inh: 26*; Mot1-301 SUMO: -11

Results for Cc1n[nH]c(=S)n1Cc1ccccc1 ?
IMP-1 inhibitor: -5; VIM-2 inhibitor: 11*; DNA FID counter: -2; SUMO HTRF inh: 6; Mot1-301 SUMO: 146

Results for O=C(Nc1cccc([N+](=O)[O-])c1)c1cccc(C(=O)Nc2cccc([N+](=O)[O-])c2)c1 ?
IMP-1 inhibitor: 8.7*; VIM-2 inhibitor: -1; DNA FID counter: -2; SUMO HTRF inh: 25; NALP1 yeast inh: 6; Mot1-301 SUMO: 9

How did Cc1cccn2c(=O)c3cc(C(=O)NCC4CCCO4)c(=N)n(C4CCCCC4)c3nc12 (stereo not drawn) do in these assays?
IMP-1 inhibitor: -1; VIM-2 inhibitor: 8.0*; DNA FID counter: -3; SUMO HTRF inh: 22; NALP1 yeast inh: 10; Mot1-301 SUMO: 11

How did CCOC(=O)n1c(SCC(N)=O)nc2ccccc21 do in these assays?
IMP-1 inhibitor: -1; VIM-2 inhibitor: 2; DNA FID counter: 2; SUMO HTRF inh: -13; NALP1 yeast inh: 26*; Mot1-301 SUMO: 13

What do the screens show for `Cc1cc(C)cc(NC(=O)Nc2ccc3c(c2)CCC3)c1`?
IMP-1 inhibitor: -2; VIM-2 inhibitor: -2; DNA FID counter: -5; SUMO HTRF inh: -16; NALP1 yeast inh: 6; Mot1-301 SUMO: 0

What do the screens show for `CCOCCCNC(=O)c1cc2c(=O)n(CC)c3ccccc3c2s1`?
IMP-1 inhibitor: -2; VIM-2 inhibitor: 7.9*; DNA FID counter: -30; SUMO HTRF inh: 0; NALP1 yeast inh: 19; Mot1-301 SUMO: 64

Results for CCOC(=O)CC(NC(=O)C1c2ccccc2Oc2ccccc21)c1ccccc1Cl (stereo not drawn) ?
IMP-1 inhibitor: -3; VIM-2 inhibitor: -4; DNA FID counter: -5; SUMO HTRF inh: 14; NALP1 yeast inh: 3; Mot1-301 SUMO: 3

How did CNC(=O)c1ccccc1NC(=O)C1CC(=O)N(c2ccc(OC)cc2)C1 (stereo not drawn) do in these assays?
IMP-1 inhibitor: -5; VIM-2 inhibitor: -1; DNA FID counter: -7; SUMO HTRF inh: 0; NALP1 yeast inh: -17; Mot1-301 SUMO: -1

What do the screens show for `OC(CNCCC1C=Nc2ccccc21)Cn1c2ccc(Cl)cc2c2cc(Cl)ccc21` (stereo not drawn)?
IMP-1 inhibitor: -3; VIM-2 inhibitor: -2; DNA FID counter: 12; SUMO HTRF inh: -11; NALP1 yeast inh: 101*; Mot1-301 SUMO: -76

How did CCCn1c2ccccc2c2cnn(CC(=O)N3CCOCC3)c(=O)c21 do in these assays?
IMP-1 inhibitor: -2; VIM-2 inhibitor: -1; DNA FID counter: -28; SUMO HTRF inh: 5; NALP1 yeast inh: -14; Mot1-301 SUMO: 7

Results for CCN(CC)C(=O)c1ccc2c(=O)n(Cc3cccc(Br)c3)c(=S)[nH]c2c1 ?
IMP-1 inhibitor: -2; VIM-2 inhibitor: -4; DNA FID counter: -48; SUMO HTRF inh: -14; NALP1 yeast inh: -7; Mot1-301 SUMO: 3

Results for CC(NCCC(c1ccccc1)c1ccccc1)c1ccccc1 (stereo not drawn) ?
IMP-1 inhibitor: -1; VIM-2 inhibitor: -1; DNA FID counter: 20; SUMO HTRF inh: 8; NALP1 yeast inh: 54*; Mot1-301 SUMO: -24

How did COc1ccc(N(CC(=O)Nc2ccc(C)c(C)c2)S(=O)(=O)c2c(C)noc2C)cc1 do in these assays?
IMP-1 inhibitor: -3; VIM-2 inhibitor: -1; DNA FID counter: -31; SUMO HTRF inh: -21; NALP1 yeast inh: 21; Mot1-301 SUMO: 6

Results for COc1ccc(C2SCC(C(=O)O)N2C(C)=O)cc1 (stereo not drawn) ?
IMP-1 inhibitor: -5; VIM-2 inhibitor: -3; DNA FID counter: 3; SUMO HTRF inh: 18; NALP1 yeast inh: -53; Mot1-301 SUMO: -1

Results for CN1CCN(c2nc(C#N)cc(-c3ccccc3)n2)CC1 ?
IMP-1 inhibitor: 2; VIM-2 inhibitor: 5; DNA FID counter: 22; SUMO HTRF inh: 8; NALP1 yeast inh: 24*; Mot1-301 SUMO: 19

Results for CCCOc1ccc(C(=O)CCC(=O)NNC(=O)c2cccs2)cc1 ?
Mot1-301 SUMO: -3

What do the screens show for `COc1ccc(Cl)cc1NC(=O)CN(C)C(=O)c1ccc2c(c1)CC(c1ccccc1)OC2=O` (stereo not drawn)?
Mot1-301 SUMO: 6

What do the screens show for `COCCn1c(-c2cccc([N+](=O)[O-])c2)nc2c1c(=O)[nH]c(=O)n2Cc1ccccc1`?
IMP-1 inhibitor: -1; VIM-2 inhibitor: 1; DNA FID counter: -19; SUMO HTRF inh: 7; NALP1 yeast inh: 35; Mot1-301 SUMO: 10

How did CN(C)CCCN(C(=O)c1ccc(C(=O)c2ccccc2)cc1)c1nc2cc3c(cc2s1)OCO3 do in these assays?
IMP-1 inhibitor: -1; VIM-2 inhibitor: 0; DNA FID counter: 44*; SUMO HTRF inh: 11; NALP1 yeast inh: 24; Mot1-301 SUMO: -18
